High-throughput results deposited in PubChem by several laboratories.
Rows were chosen to be rich in hits. Some 1.9% of all compounds tested hit in one or more screens of this group.
SR-BI DiI inh: blocks mouse SR-BI lipid uptake from DiI-HDL; hit rate 0.96% among 320,000; ldlA[mSR-BI] CHO cells, DiI-HDL uptake fluorescence, 3 h; Q61009; AID 488896; inhibition, % at 12.5 µM;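 active = mean replicate inhibition of at least 70% and a set share of replicates each scoring 70 or more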;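 note: 0% = median of neutral control wells and 100% = median of positive control wells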
Rin1-Abl PPI inh: blocks binding of human Rin1 to Abl; inhibition, % at 7.35 µM; hit rate 0.4% among 360,000; TR-FRET Rin1/Abl binding, biochemical; in the data active = inhibition above about 5%, passing the limit was not always enough
SR-BI DiI-HDL act: SR-BI HDL lipid transfer activation | CHO ldlA[mSR-BI] cells, DiI-HDL uptake fluorescence, 3 h; 100 = double the neutral-control signal | activation, % at 12.5 µM | hit rate 0.096% among 320,000;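 active = mean replicate activation of at least 60% and every replicate at or above 60%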;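 note: 0% = median plate neutral-control signal and 100% = twice that signal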
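material = CHO ldlA[mSR-BI] cells | medium = Ham's F12 with 0.5% BSA, HEPES 25 mM, pH 7.4 | reagent = fluorescent DiI-HDL, 10 µg/mL final | compound dosing = single-point compound dose | incubation = 3 h, 37 °C | measured by = bottom-read fluorescence, 550/595 nm | measure = HDL uptake via cellular fluorescence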
GRK2 inh: inhibitors of human GRK2 displacing RNA aptamer; P25098; bead flow cytometry, FAM-aptamer displacement from GRK2; inhibition of aptamer binding, % at 10 µM; hit rate 0.59% among 330,000;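 active = inhibition of aptamer binding above 40%, roughly 3 SD of noise, on plates passing a quality check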;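 note: median bead fluorescence of bound FAM aptamer so fluorescent compounds give negative values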
GRK2 CP1: human GRK2 inhibition confirmation, cherry pick 1; hit rate 4% among 2,000; AID 504451; aptamer displacement, % at 10 µM; bead-bound GRK2, FAM-aptamer displacement, flow cytometry; shares compounds with GRK2 inh;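 active = aptamer displacement above 40%, near three times the noise of non-fluorescent compounds, on plates passing quality checks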;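 note: negative values mostly reflect intrinsic compound fluorescence rather than true enhancement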
Aptamer quench: quenches fluorescent RNA aptamer, GRK2 hit artifact. 110 tested, under 10 active. AID 504521. shares compounds with GRK2 inh. Fluorescent RNA aptamer beads, quenching, flow cytometry; active compounds read high. fluorescence change (kMESF span), kMESF (concentration not given with the values);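 active = compounds whose bead fluorescence drops by more than 37 kMESF across the dose range, marking them as dye quenchers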
FAM quench CP1: counter-screen for GRK2 aptamer inhibitors: fluorescent aptamer quenchers. shares compounds with GRK2 inh. Carboxyfluorescein RNA aptamer on beads, flow cytometry quenching; active compounds read low. fluorescence response (% of DMSO), % at 10 µM. 2,000 tested, under 10 active. AID 504580;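 active = compounds that quench the bead-bound fluorescent RNA probe, cutting fluorescence to under half of the solvent control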;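 note: counterscreen run without GRK2 so only probe quenching by compound is measured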
GRK2 CP2: confirmation of human GRK2 inhibitors binding RNA aptamer site. AID 504782. 360 tested, under 10 active. bead-bound GRK2, FAM-aptamer displacement, flow cytometry. inhibition of aptamer binding, % at 10 µM. shares compounds with GRK2 inh;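 active = inhibition of aptamer binding above 40%, about triple the noise seen with nonglowing compounds, on plates passing quality control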;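 note: negative values mostly come from compounds that fluoresce themselves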
FAM quench SP: counter-screen for GRK2 binding hits: quenchers of fluorescent RNA aptamer; AID 588494; shares compounds with GRK2 inh; 360 tested, under 10 active; fluorescence response vs DMSO, % at 10 µM; carboxyfluorescein RNA aptamer beads, flow cytometry quenching; active compounds read low;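 active = response vs DMSO under 50%, meaning signal dropped by over half, treated as fluorescence quencher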;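 note: labelled aptamer on streptavidin beads without GRK2 as a quench counter-screen; 100% = bead fluorescence of DMSO wells and lower means quenching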
FAM quench DR: counter-screen for GRK2 aptamer binding inhibitors: aptamer fluorescence quenching; shares compounds with GRK2 inh; Bead-bound FAM RNA aptamer fluorescence quenching, flow cytometry; active compounds read low; fluorescence ratio to DMSO, % at 11.1 µM; 35 tested, under 10 active; AID 588496;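 active = compounds that dim the fluorescent label, raw bead signal shifting by over 33 units between lowest and highest dose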
The depositor's hits bear a star.

O=C(NN1C(=O)/C(=C/C=C/c2ccco2)SC1=S)c1ccncc1 was read as Rin1-Abl PPI inh 5.9, GRK2 inh 79.0*, GRK2 CP1 12.3 and FAM quench CP1 100.6.
`O=C(c1ccc(S(=O)(=O)N2CCCCC2)cc1)N1CCCc2ccccc21` gave SR-BI DiI inh 39.2, Rin1-Abl PPI inh -1.0, SR-BI DiI-HDL act -39.2 and GRK2 inh 1.0.
`O=C(NCCCN1CCN(c2cccc(Cl)c2)CC1)C1(S(=O)(=O)c2ccc(Cl)cc2)CC1` gave SR-BI DiI inh 17.4, Rin1-Abl PPI inh 1.2, SR-BI DiI-HDL act -17.4, GRK2 inh 28.0, GRK2 CP1 -19.1 and FAM quench CP1 88.1.
For COc1ccccc1NC(=O)CC1CCCC1 the results were Rin1-Abl PPI inh 0.2, GRK2 inh 61.0*, GRK2 CP1 -3.5 and FAM quench CP1 104.8.
Screening COc1cc2c(cc1NC(=O)CN(C)Cc1cccc(OC)c1OC)oc1ccccc12 returned SR-BI DiI inh 45.9, Rin1-Abl PPI inh 1.4, SR-BI DiI-HDL act -45.9 and GRK2 inh 0.0.
Screening CC(C)(C)c1cc(OC(=O)C2CCCC2)ccc1O returned SR-BI DiI inh 9.9, Rin1-Abl PPI inh 0.1, SR-BI DiI-HDL act -9.9 and GRK2 inh 0.0.
For Cc1cccc(C(O)c2ncc(-c3ccccc3)[nH]2)c1C (stereo not drawn) the results were Rin1-Abl PPI inh -2.2.
`Cc1ccc2ccccc2c1C(O)c1ncc(-c2ccccc2)[nH]1` (stereo not drawn) gave Rin1-Abl PPI inh -1.3.
For O=S1(=O)CC(N2CCC(Cc3ccccc3)CC2)CN1C1CCCCC1 (stereo not drawn) the results were Rin1-Abl PPI inh 4.3.
`NC(=O)c1ccsc1NC(=O)COC(=O)C1CC2CCCC(C1)C2=O` (stereo not drawn) gave Rin1-Abl PPI inh -0.4 and GRK2 inh 1.0.
Screening Nc1[nH]ncc1-c1ccc(Cl)cc1 returned SR-BI DiI inh -23.5, Rin1-Abl PPI inh -4.4, SR-BI DiI-HDL act 23.5, GRK2 inh 99.0*, GRK2 CP1 1.2 and FAM quench CP1 102.3.
Screening O=c1oc2ccccc2c2oc3cc(O)c(O)cc3c12 returned Rin1-Abl PPI inh -3.1 and GRK2 inh 1.0.
Screening CCC(=O)Nc1cccc(C2=NOC3(C2)C[C@H](C(N)=O)N(C(=O)CC#N)C3)c1 (stereo partly drawn) returned SR-BI DiI inh -13.8, Rin1-Abl PPI inh 0.0, SR-BI DiI-HDL act 13.8, GRK2 inh 0.0, GRK2 CP2 -34.7 and FAM quench SP 101.0.
For COc1cc(OC)c(OC)cc1/C=N/NC(=O)c1cccc(S(=O)(=O)N2CCOCC2)c1 the results were SR-BI DiI inh 59.7, Rin1-Abl PPI inh -2.0, SR-BI DiI-HDL act -59.7 and GRK2 inh 0.0.
`Cc1ccccc1-n1ccnc1SCC(=O)NC1CCCC1` gave SR-BI DiI inh 11.2, Rin1-Abl PPI inh -3.5, SR-BI DiI-HDL act -11.2, GRK2 inh 49.0*, GRK2 CP1 1.7 and FAM quench CP1 99.6.
For Cc1ccccc1SCC(=O)NCC(c1ccc(F)cc1)N1CCOCC1 (stereo not drawn) the results were SR-BI DiI inh -28.4, Rin1-Abl PPI inh 1.1, SR-BI DiI-HDL act 28.4, GRK2 inh 45.0*, GRK2 CP2 -14.3 and FAM quench SP 90.0.
`N#C/C(=C\Nc1ccccc1SC(F)(F)F)c1nc(-c2ccccc2)cs1` gave SR-BI DiI inh 4.4, Rin1-Abl PPI inh 0.9, SR-BI DiI-HDL act -4.4, GRK2 inh 48.0*, GRK2 CP1 0.0 and FAM quench CP1 95.2.
For C[C@@H]1CN([C@@H](C)CO)C(=O)CCCn2nncc2CO[C@@H]1CN(C)S(=O)(=O)c1cccc(C#N)c1 the results were Rin1-Abl PPI inh 0.7.
Screening CCCCCC(=O)N1CC2(CC(c3cccc(NC(=O)[C@@H]4CCC(=O)N4)c3)=NO2)C[C@@H]1C(N)=O (stereo partly drawn) returned SR-BI DiI inh -18.3, Rin1-Abl PPI inh 3.0, SR-BI DiI-HDL act 18.3, GRK2 inh 0.0, GRK2 CP2 -13.1 and FAM quench SP 100.0.
Screening CCC1CCCCN1C(=O)CCNS(=O)(=O)c1ccc2c(c1)oc(=O)n2C (stereo not drawn) returned SR-BI DiI inh -16.5, Rin1-Abl PPI inh -0.7, SR-BI DiI-HDL act 16.5 and GRK2 inh 2.0.
Clc1ccc(CSc2nc3ccncc3[nH]2)cc1 was read as SR-BI DiI inh -10.0, Rin1-Abl PPI inh -4.9, SR-BI DiI-HDL act 10.0 and GRK2 inh 1.0.
`Oc1ccc(/C=N/N(c2ccccc2)c2ccccc2)cc1O` gave SR-BI DiI inh 8.9, Rin1-Abl PPI inh 0.6, SR-BI DiI-HDL act -8.9 and GRK2 inh 0.0.
Screening O=C(CCCN1C(=O)/C(=C\c2cccs2)SC1=S)Nc1ccc(O)cc1C(=O)O returned SR-BI DiI inh -1.2, Rin1-Abl PPI inh -1.0, SR-BI DiI-HDL act 1.2 and GRK2 inh 0.0.
Screening COc1ccc(NC(=O)N(C)C[C@@H]2OCc3cnnn3CCCC(=O)N([C@H](C)CO)C[C@@H]2C)cc1 returned Rin1-Abl PPI inh 1.1.
Screening CCOC(=O)Nc1ccc(C)cc1C returned SR-BI DiI inh 4.8, Rin1-Abl PPI inh 0.0, SR-BI DiI-HDL act -4.8 and GRK2 inh 1.0.
`Cc1ccc(N2NC(=O)/C(=C/c3ccc(-c4ccc(Cl)c(C(=O)O)c4)o3)C2=O)cc1` gave SR-BI DiI inh 0.4, Rin1-Abl PPI inh 1.4, SR-BI DiI-HDL act -0.4 and GRK2 inh 0.0.
